Source: ChEMBL document CHEMBL1126570, “Synthesis and cytotoxicity of potential tumor-inhibitory analogues of trimelamol (2,4,6-tris[(hydroxymethyl)methylamino]-1,3,5-triazine) having electron-withdrawing groups in place of methyl” (J Med Chem, 1993)
Values after ≈ are worked out from the molar mass of the structure shown.

Experiments:
[1] = tested on: NCI-H69; experiment: In vitro cytotoxicity against human small cell lung cancer H69 cell lines; format: functional, cell-based
In short: (§1)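 MTT assay on suspension lines dispersed to single cells (L1210 RPMI/10% DHS; ADJ/PC6 DMEM/20% DHS plus hydrocortisone, insulin; H69 RPMI/10% FCS; Walker 256 DMEM/10% DHS), 1×10^3–8×10^3 cells/well. Continuous exposure 72–144 h, 37 °C; MTT 4–5 h, plates spun, formazan in DMSO, A540 vs untreated control. 3–6 replicate wells, each assay at least twice.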

[2] = tested on: L1210; experiment: In vitro cytotoxicity against L1210 murine lymphocytic leukemia cell lines; format: functional, cell-based; conditions: Mus musculus; in short: as §1
[3] = In vitro cytotoxicity against walker rat carcinoma 256 cell lines; format: functional; in short: as §1
[4] = tested on: ADJ/PC6 plasmacytoma (Mus musculus); experiment: In vitro cytotoxicity against PC6 murine plasmacytoma cell lines
[5] = Aqueous solubility was determined; format: physicochemical
[6] = Half-life was determined in water at 2.0 pH at 37 degree C; format: ADME; conditions: pH 2
In short: (§2)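 Compound added from 50 mM DMSO stock to 10 mL of medium in polypropylene tubes, final 100 μM; tubes held in water baths at 37 °C or ambient (20–24 °C). Remaining parent measured by HPLC on C8 column, UV 225 nm; t1/2 from semilog plot of peak area versus time. Run on at least two occasions, variation 2–22%.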

[7] = Half-life was determined in water at 7.5 pH at 37 degree C; format: ADME; conditions: pH 7.5; in short: as §2
[8] = In vitro cytotoxicity against GCT cell lines; format: functional, cell-based; conditions: Homo sapiens
In short: (§3)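 MTT assay on GCT-27 and GCT-27/CisR (DMEM, 10% FCS, glutamine, hydrocortisone, insulin), trypsinized to single cells, 1×10^3–8×10^3 cells/well. Continuous drug exposure, 72–144 h at 37 °C, 8% CO2; MTT 4–5 h, formazan in DMSO, A540 (ref 690) as fraction of untreated control. 3–6 replicate wells per concentration, each assay at least twice.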

[9] = In vitro cytotoxicity against GCT / cisR cell lines; format: functional, cell-based; conditions: Homo sapiens; in short: as §3
[10] = Half-life was determined in 0.9%sodium chloride at 5.2 pH at room temperature; format: ADME; conditions: 0.9% sodium chloride solution, pH 5.2; in short: as §2
[11] = Half-life was determined in 5%dextrose at 4.0 pH at room temperature; format: ADME; conditions: 5% dextrose solution, pH 4; in short: as §2
[12] = Half-life was determined in water at 7.5 pH at room temperature; format: ADME; conditions: pH 7.5; in short: as §2
[13] = Half-life was determined in water at 5.0 pH at 37 degree C; format: ADME; conditions: pH 5; in short: as §2
[14] = Half-life was determined in water at 5.0 pH at room temperature; format: ADME; conditions: pH 5; in short: as §2

SMILES | IC50 [1] [µM] | IC50 [2] [µM] | IC50 [3] [µM] | IC50 [4] [µM] | solubility [5] [µg/mL] | half-life [6] [h] | half-life [7] [h] | IC50 [8] [µM] | IC50 [9] [µM] | half-life [10] [h] | half-life [11] [h] | half-life [12] [h] | half-life [13] [h] | half-life [14] [h]
CNc1nc(NCC(F)(F)F)nc(N(CO)CC(F)(F)F)n1 | 32.2 | 112 | 27.5 | 71.4 |  |  |  |  |  |  |  |  |  | 
C#CCN(CO)c1nc(N(CO)CC#C)nc(N(CO)CC#C)n1 | 13.1 | 47.8 | 14.1 | 35.2 | 30 (≈ 90.8 µM) | 0.667 | 7.5 | 53.9 | 47.3 |  |  |  |  | 
OCN(CC(F)(F)F)c1nc(N(CO)CC(F)(F)F)nc(N(CO)CC(F)(F)F)n1 | 12.8 | 55.1 | 12.2 | 29.5 | 30 (≈ 64.9 µM) | 1 | 11.5 |  |  | 95 | 50 | 85 |  | 
OCN(CC(F)(F)F)c1nc(NCC(F)(F)F)nc(NCC(F)(F)F)n1 | 42.3 | 83.2 | 22.5 | 77.6 |  |  |  |  |  |  |  |  |  | 
N#CCN(CO)c1nc(N(CO)CC#N)nc(N(CO)CC#N)n1 | 11.8 | 32.4 | 7.5 | 19.4 | 1000 (≈ 3000 µM) | 5.83 | 4.58 |  |  | 135 | 180 | 75.2 | 16 | 102
OCOCN(CC(F)(F)F)c1nc(N(CO)CC(F)(F)F)nc(N(CO)CC(F)(F)F)n1 | 13.4 |  |  | 29.8 |  |  |  | 25.8 | 23.7 |  |  |  |  | 
CN(CO)c1nc(N(C)CO)nc(N(C)CO)n1 [TRIMELAMOL] | 8.5 | 33.4 | 9.4 | 12.9 | 4500 (≈ 17400 µM) |  | 2 | 24.3 | 30.9 | 4.58 | 5.83 |  | 3.33 | 13.7
